From ChEMBL document CHEMBL3745678, “Novel β-Carboline/Hydroxamic Acid Hybrids Targeting Both Histone Deacetylase and DNA Display High Anticancer Activity via Regulation of the p53 Signaling Pathway” (J Med Chem, 2015)

Tests used:
[1] = biological target: T1, Protein deacetylase HDAC6 (Homo sapiens, UniProt Q9UBN7); test: Inhibition of recombinant human HDAC6 using Boc-Lys (Ac)-AMC as substrate after 60 mins by fluorometric analysis
T1 sequence (Q9UBN7 whole entry): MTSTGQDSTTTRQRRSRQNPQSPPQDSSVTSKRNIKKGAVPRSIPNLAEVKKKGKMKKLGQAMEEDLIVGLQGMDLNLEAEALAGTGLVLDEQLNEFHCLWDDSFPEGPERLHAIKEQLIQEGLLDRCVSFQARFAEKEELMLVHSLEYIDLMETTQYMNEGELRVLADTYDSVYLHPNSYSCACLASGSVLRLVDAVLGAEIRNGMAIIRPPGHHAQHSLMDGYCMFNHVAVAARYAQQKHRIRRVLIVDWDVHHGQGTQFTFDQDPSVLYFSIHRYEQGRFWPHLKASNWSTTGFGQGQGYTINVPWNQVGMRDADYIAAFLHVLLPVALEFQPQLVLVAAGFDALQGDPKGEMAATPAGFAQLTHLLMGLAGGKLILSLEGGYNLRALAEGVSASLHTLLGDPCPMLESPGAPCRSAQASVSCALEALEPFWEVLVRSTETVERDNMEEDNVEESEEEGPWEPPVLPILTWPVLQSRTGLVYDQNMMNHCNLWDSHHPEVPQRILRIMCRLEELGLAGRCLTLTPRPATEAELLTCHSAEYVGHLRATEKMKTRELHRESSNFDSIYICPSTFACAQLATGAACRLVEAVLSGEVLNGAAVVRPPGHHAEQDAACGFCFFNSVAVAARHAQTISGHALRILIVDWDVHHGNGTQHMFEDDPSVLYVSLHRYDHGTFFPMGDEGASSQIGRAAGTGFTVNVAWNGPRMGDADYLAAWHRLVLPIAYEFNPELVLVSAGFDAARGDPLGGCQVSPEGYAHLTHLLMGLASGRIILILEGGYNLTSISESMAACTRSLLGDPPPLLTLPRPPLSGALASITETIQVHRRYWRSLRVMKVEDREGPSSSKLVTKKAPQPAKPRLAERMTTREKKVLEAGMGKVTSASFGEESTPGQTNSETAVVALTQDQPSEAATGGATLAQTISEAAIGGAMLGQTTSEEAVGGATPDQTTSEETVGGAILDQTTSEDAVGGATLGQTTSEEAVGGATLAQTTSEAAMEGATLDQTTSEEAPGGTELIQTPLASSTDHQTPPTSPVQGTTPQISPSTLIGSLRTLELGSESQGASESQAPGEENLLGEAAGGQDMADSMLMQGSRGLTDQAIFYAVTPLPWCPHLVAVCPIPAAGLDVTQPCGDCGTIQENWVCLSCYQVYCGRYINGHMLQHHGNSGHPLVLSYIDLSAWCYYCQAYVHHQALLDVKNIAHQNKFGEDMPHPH

[2] = Acute toxicity in ICR mouse assessed as survival rate at 300 mg/kg, ip measured on day 14; type: organism-based; settings: in vivo
Outline: (§1)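 Female ICR mice, single intraperitoneal injection at 585.9, 468.8, […], 300 or 240 mg/kg, or vehicle control, n = 10 per group. Deaths counted at 1 h, 4 h, daily on days 1-4 and over days 5-14. Eating, drinking, body weight and activity observed for 14 days, with survival (%) taken on day 14. LD50 calculated from mortality.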

Mus musculus = test: Acute toxicity in ICR mouse assessed as death at 240 to 300 mg/kg, ip measured after 3 days; type: organism-based; settings: in vivo, 72 h
Outline: as §1

Question: What does the source list for `COc1ccc(-c2nc(NC(=O)NCCCC(=O)NO)cc3c2[nH]c2ccccc23)cc1`?
Answer: IC50 [1]: 34 nM; survival at 14 day [2]: 90%; Activity (Mus musculus): Non-toxic
